Results on 36 compounds are retold here after ChEMBL document CHEMBL3758131, “Towards new 5-HT7 antagonists among arylsulfonamide derivatives of (aryloxy)ethyl-alkyl amines: Multiobjective based design, synthesis, and antidepressant and anxiolytic properties” (Eur J Med Chem, 2016).

One data set is filed under the species Homo sapiens. The data set can be described thus: Selectivity index ratio of Ki for human 5-HT1A receptor to Ki for human 5-HT7B.
The target of data set [1] is T1, 5-hydroxytryptamine receptor 1A (Homo sapiens, UniProt P08908).
T1 sequence (P08908 whole entry): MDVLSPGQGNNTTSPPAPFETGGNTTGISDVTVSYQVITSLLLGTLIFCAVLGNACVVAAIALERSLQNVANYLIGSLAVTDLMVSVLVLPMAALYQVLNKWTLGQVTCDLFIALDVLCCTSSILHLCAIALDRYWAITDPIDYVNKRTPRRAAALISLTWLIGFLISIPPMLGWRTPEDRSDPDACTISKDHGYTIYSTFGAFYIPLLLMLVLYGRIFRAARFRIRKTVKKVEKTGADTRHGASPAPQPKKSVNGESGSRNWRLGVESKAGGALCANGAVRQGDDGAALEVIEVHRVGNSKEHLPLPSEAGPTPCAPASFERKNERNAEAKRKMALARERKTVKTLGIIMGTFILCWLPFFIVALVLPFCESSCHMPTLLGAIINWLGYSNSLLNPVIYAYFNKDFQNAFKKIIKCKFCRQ
As to the kind of experiment: Displacement of [3H]-8-OH-DPAT from human 5-HT1A receptor expressed in HEK293 cells after 1 hr. It counts as cell-based. The procedure, abridged:
(§1)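 Competition binding on membranes from HEK293 cells stably expressing human 5-HT7b or 5-HT1A. Incubation 1 h, at 37 °C for 5-HT7b and at room temperature for 5-HT1A. Non-specific binding defined with 10 µM 5-HT.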

The target of data set [2] is T2, 5-hydroxytryptamine receptor 7 (Homo sapiens, UniProt P34969). As to the kind of experiment: Displacement of [3H]-5-CT from human 5-HT7B receptor expressed in HEK293 cells after 1 hr. The data set is classed as cell-based. In short, it runs like this:
as §1

For data set [3], the target named is 5-hydroxytryptamine receptor 2A (Homo sapiens, UniProt P28223). As to the kind of experiment: Displacement of [3H]-Ketanserin from human 5-HT2A receptor expressed in HEK293 cells after 1 hr. The data set is classed as cell-based.
Data set [4] addresses T2, 5-hydroxytryptamine receptor 7. As to the kind of experiment: Antagonist activity at human 5-HT7B receptor expressed in […] cells assessed as inhibition of 5-CT induced cAMP production at 10^-6 M after 30 mins by TR-FRET assay. It counts as functional, cell-based.
The target is the same in data set [5]. The data set can be described thus: Antagonist activity at human 5-HT7B receptor expressed in CHO cells assessed as inhibition of 5-CT induced cAMP production at 10^-7 M after 30 mins by TR-FRET assay. It counts as functional, cell-based.
Data set [6] relates to Mus musculus. The data set can be described thus: Toxicity in ip dosed C57BL/6J mouse assessed as effect on spontaneous locomotory activity at MED measured over 6 mins. It counts as organism-based. Conditions: in vivo, 0.1 h. In short, it runs like this: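 Mice habituated 30 min in individual cages, then ambulation counted over a period matching each behavioural test: 6 min for the tail suspension test and 1 min 15 s for the four-plate test. Compounds given ip at the active doses.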

Data set [7] concerns Mus musculus. As to the kind of experiment: Toxicity in ip dosed C57BL/6J mouse assessed as effect on spontaneous locomotory activity at MED measured over 1 min 15 secs. The data set is classed as organism-based. Conditions: in vivo.

Structures are written as SMILES.

T2 sequence (P34969 whole entry): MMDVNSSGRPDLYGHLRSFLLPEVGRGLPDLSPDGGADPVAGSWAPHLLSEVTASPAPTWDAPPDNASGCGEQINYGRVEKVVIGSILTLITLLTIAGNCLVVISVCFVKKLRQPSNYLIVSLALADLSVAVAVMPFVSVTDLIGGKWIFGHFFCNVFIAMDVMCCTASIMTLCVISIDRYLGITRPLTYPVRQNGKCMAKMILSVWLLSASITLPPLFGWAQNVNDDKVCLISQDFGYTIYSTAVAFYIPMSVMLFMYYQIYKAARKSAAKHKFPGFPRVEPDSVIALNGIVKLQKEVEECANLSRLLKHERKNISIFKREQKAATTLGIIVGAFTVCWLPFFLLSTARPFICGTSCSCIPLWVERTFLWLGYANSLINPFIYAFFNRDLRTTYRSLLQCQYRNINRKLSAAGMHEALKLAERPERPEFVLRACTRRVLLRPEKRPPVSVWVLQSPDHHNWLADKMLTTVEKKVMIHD
5-hydroxytryptamine receptor 2A, sequence (P28223 whole entry): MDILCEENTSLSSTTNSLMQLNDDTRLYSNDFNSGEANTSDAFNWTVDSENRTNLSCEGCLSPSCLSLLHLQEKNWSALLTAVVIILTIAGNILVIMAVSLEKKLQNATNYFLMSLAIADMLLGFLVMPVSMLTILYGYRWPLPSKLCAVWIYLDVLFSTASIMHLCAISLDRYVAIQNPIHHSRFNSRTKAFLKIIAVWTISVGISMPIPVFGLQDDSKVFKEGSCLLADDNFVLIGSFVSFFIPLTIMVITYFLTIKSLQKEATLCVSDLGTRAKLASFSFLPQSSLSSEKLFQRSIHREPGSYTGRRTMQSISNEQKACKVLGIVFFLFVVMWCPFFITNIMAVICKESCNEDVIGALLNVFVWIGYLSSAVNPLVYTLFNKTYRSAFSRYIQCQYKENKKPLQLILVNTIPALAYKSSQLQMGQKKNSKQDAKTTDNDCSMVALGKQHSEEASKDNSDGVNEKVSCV

For `CC(C)c1ccccc1OCCN1CCC(NC(=O)c2ccc(F)cc2)CC1`, the Ratio Ki in the data set listed under Homo sapiens stood at 1. Further, the Ki was found to be 199 nM in data set [1] and 285 nM in data set [2].
The matching figures for `O=S(=O)(c1ccc(F)cc1)N1CC2CC1CN2CCOc1ccccc1-c1ccccc1` (stereo not given): 4, 1070 nM and 292 nM.
Regarding `O=S(=O)(c1cccc(Cl)c1)N1CC2CC1CN2CCOc1ccccc1-c1ccccc1` (stereo not given), in the data set filed under Homo sapiens, the Ratio Ki worked out at 8. The Ki was determined as 2670 nM in data set [1] and 319 nM in data set [2].
For the compound `COc1ccccc1OCCN1CCC(NS(=O)(=O)c2ccc(F)cc2)CC1`, the Ki is 463 nM in data set [1] and 344 nM in data set [2].
Turning to `O=S(=O)(NC1CC2CCC(C1)N2CCOc1cccc(-c2ccccc2)c1)c1ccc(F)cc1` (stereo not given), the Ratio Ki in the data set filed under Homo sapiens came to 12. Besides, the Ki was 170 nM in data set [1] and 14 nM in data set [2].
The matching figures for `CC(C)c1cccc(OCCN2C3CCC2CC(NS(=O)(=O)c2cccc(Cl)c2)C3)c1` (stereo not given): 52, 206 nM and 4 nM.
In data set [3], `CC(C)c1ccccc1OCCN1CCC(NS(=O)(=O)c2cccc(F)c2)CC1` registered a Ki of 178 nM. The inhibition in data set [4] came out at 99%; in data set [5] it was 70%.
On to `CC(C)c1cccc(OCCN2C3CCC2CC(NS(=O)(=O)c2cc(F)ccc2F)C3)c1` (stereo not given), for which, in the data set filed under Homo sapiens, the Ratio Ki was 13. Also, the inhibition constant (Ki) turned out to be 51 nM in data set [1] and 4 nM in data set [2].
For `O=S(=O)(NC1CCN(CCOc2ccccc2C2CCCC2)CC1)c1cccc(Cl)c1`, in the data set listed under Homo sapiens, the Ratio Ki was 33. In addition, the Ki came out at 556 nM in data set [1] and 17 nM in data set [2].
As to `O=S(=O)(NC1CCN(CCOc2ccccc2C2CCCC2)CC1)c1ccc(F)cc1`, the Ratio Ki in the data set filed under Homo sapiens is 23. Besides, the Ki in data set [1] was 373 nM; in data set [2], 16 nM.
The matching figures for `CC(C)(C)c1ccccc1OCCN1CCC(NS(=O)(=O)c2cccc(Cl)c2)CC1`: 25, 1850 nM and 74 nM.
With `CC(C)c1cccc(OCCN2C3CCC2CC(NS(=O)(=O)c2cnn(C)c2)C3)c1` (stereo not given), in the data set listed under Homo sapiens, the Ratio Ki came out at 6. The results for the Ki in data set [1] and in data set [2] were 431 nM and 70 nM, respectively.
The matching figures for `O=S(=O)(NC1CCN(CCOc2ccccc2-c2ccccc2)CC1)c1cccnc1`: 10, 536 nM and 53 nM.
On to `O=S(=O)(NC1CC2CCC(C1)N2CCOc1cccc(-c2ccccc2)c1)c1cccc(F)c1` (stereo not given), for which the Ratio Ki in the data set filed under Homo sapiens amounted to 10. Moreover, the inhibitory constant (Ki) in data set [1] came out at 123 nM; in data set [2], 12 nM.
Take `O=S(=O)(NC1CN(CCOc2ccccc2-c2ccccc2)C1)c1cccc(Cl)c1`: the Ratio Ki in the data set listed under Homo sapiens was 1. Moreover, the results for the Ki in data set [1] and in data set [2] were 23 nM and 20 nM, respectively.
With `CN1C(=O)CN=C(c2ccccc2)c2cc(Cl)ccc21` [DIAZEPAM], the Activity entry with Mus musculus [6] and in the data set on Mus musculus [7] was “Non-toxic” throughout.
With `CC(C)c1ccccc1OCCN1CCC(NC(=O)Nc2ccc(F)cc2)CC1`, the Ratio Ki in the data set filed under Homo sapiens came out at 1. Further, the Ki is 190 nM in data set [1] and 201 nM in data set [2].
In the case of `CC(C)c1ccccc1OCCN1CCC(NS(=O)(=O)c2ccc(N)cc2)CC1`, in the data set listed under Homo sapiens, the Ratio Ki came to 13. In addition, the Ki in data set [1] amounted to 502 nM; in data set [2], 39 nM.
The matching figures for `CC(C)c1cccc(OCCN2C3CCC2CC(NS(=O)(=O)c2ccc(F)c(F)c2)C3)c1` (stereo not given): 11, 99 nM and 9 nM.
The matching figures for `O=C(Nc1cccc(Cl)c1)NC1CCN(CCOc2ccccc2-c2ccccc2)CC1`: 4, 718 nM and 198 nM.
Regarding `O=C(NC1CCN(CCOc2ccccc2-c2ccccc2)CC1)c1cccc(Cl)c1`, the Ratio Ki in the data set filed under Homo sapiens is 1. In addition, the Ki in data set [1] was found to be 148 nM; in data set [2], 197 nM.
The matching figures for `CC(C)(C)c1ccccc1OCCN1CCC(NS(=O)(=O)c2ccc(F)cc2)CC1`: 85, 4570 nM and 54 nM.
Take `CC(C)c1ccccc1OCCN1CC(NS(=O)(=O)c2ccc(F)cc2)C1`: the Ratio Ki in the data set filed under Homo sapiens turned out to be 6. Further, the Ki in data set [1] is 45 nM; in data set [2] it was 7 nM.
Regarding `O=S(=O)(NC1CCN(CCOc2ccccc2)CC1)c1ccc(F)cc1`, the Ki in data set [1] came to 1760 nM; in data set [2], 855 nM.
With `O=S(=O)(NC1CC2CCC(C1)N2CCOc1cccc(-c2ccccc2)c1)c1ccc(F)c(F)c1` (stereo not given), the Ratio Ki in the data set listed under Homo sapiens is 4. The Ki in data set [1] amounted to 74 nM; in data set [2], 20 nM.
The matching figures for `Cn1cc(S(=O)(=O)NC2CCN(CCOc3ccccc3C(C)(C)C)CC2)cn1`: 66, 5550 nM and 84 nM.
The matching figures for `CC(C)c1ccccc1OCCN1CCC(NS(=O)(=O)c2cccnc2)CC1`: 5, 371 nM and 72 nM.
For the compound `CC(C)c1ccccc1OCCN1CC2CC1CN2S(=O)(=O)c1ccc(F)cc1` (stereo not given), the Ratio Ki in the data set filed under Homo sapiens came out at 2. For the same compound, the Ki stood at 260 nM in data set [1] and 162 nM in data set [2].
On to `CC(C)c1cccc(C(C)C)c1OCCN1CCC(NS(=O)(=O)c2ccc(F)cc2)CC1`, for which the Ki turned out to be 6150 nM in data set [1] and 1920 nM in data set [2].
In the case of `CC(C)c1ccccc1OCCN1CC2CC1CN2S(=O)(=O)c1cccc(Cl)c1` (stereo not given), the Ratio Ki in the data set listed under Homo sapiens was 2. The Ki in data set [1] came out at 393 nM; in data set [2], 168 nM.
With `Cn1cc(S(=O)(=O)NC2CN(CCOc3ccccc3-c3ccccc3)C2)cn1`, the Ratio Ki in the data set listed under Homo sapiens amounted to 1. In addition, the figures for the Ki in data set [1] and in data set [2] were 46 nM and 40 nM, respectively.
With `Cc1ccccc1OCCN1CCC(NS(=O)(=O)c2ccc(F)cc2)CC1`, the Ki in data set [1] stood at 745 nM; in data set [2], 163 nM.
In data set [1], `CC(C)c1ccccc1OCCN1CC(NS(=O)(=O)c2cccc(F)c2)C1` returned a Ki of 28 nM.
Regarding `Nc1ccc(S(=O)(=O)NC2CCN(CCOc3ccccc3-c3ccccc3)CC2)cc1`, the Ratio Ki in the data set filed under Homo sapiens came to 16. The Ki was determined as 407 nM in data set [1] and 26 nM in data set [2].
Consider `CC(C)Oc1ccccc1OCCN1CCC(NS(=O)(=O)c2ccc(F)cc2)CC1`, for which the results for the Ki in data set [1] and in data set [2] were 197 nM and 27 nM, respectively.
In the case of `CC(C)c1ccccc1OCCN1CCC(NC(=O)Nc2cccc(Cl)c2)CC1`, the Ratio Ki in the data set listed under Homo sapiens worked out at 2. The Ki was 591 nM in data set [1] and 264 nM in data set [2].
